Source: PubChem (The Scripps Research Institute Molecular Screening Center)
A selection: hits, their analogues and other compounds. The true share with any hit is near 3.1%.
OX1R antag-1: human HCRTR1 antagonism; O43613; CHO/OX1R cells, Fluo-8 calcium fluorescence, orexin A; inhibition, % at 5 µM; 0.43% of 330,000 active; AID 434989;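 active means inhibition above its plate's threshold, mean inhibition of all tested compounds on the plate plus 3 SD, cut at about 37% in these data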;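 further: 0% = orexin A challenge wells and 100% = SB-334867-A antagonist wells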
CHO parental Ca: counter-screen: ATP calcium response change in parental CHO cells. parental CHO-K1, ATP-induced calcium, Fluo-8 fluorescence. inhibition, % at 5.6 µM. 0.63% of 330,000 active;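 active means inhibition above that plate's mean sample inhibition plus 3 SD, cut at about 26% in these data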;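 further: 0% = ATP-challenged DMSO wells and 100% = DMSO wells without ATP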
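Test system: parental CHO cells; detection: calcium-sensitive Fluo-8 fluorescence; evaluation: percent inhibition of calcium signal; also added: ATP as calcium-mobilizing challenge; repeats: one well per compound; control set: ATP-challenged DMSO wells low, unchallenged DMSO wells high; compound: single nominal dose of 5.6 µM per compound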
OX1R antag-2: OX1R (human) antagonism; OX1R-expressing cells, FRET antagonist read-out; inhibition, % at 6.6 µM; 1.8% of 330,000 active; AID 485270; in the data active means inhibition mostly above about 38%, no sharp cut-off; inactive means mostly below about 40%;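 further: 0% = agonist challenge alone and 100% = reference antagonist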
GPR7 antag: antagonists of human GPR7 (neuropeptides B/W receptor 1); GPR7-expressing cells, fluorescence antagonist assay; inhibition, % at 4.4 µM; 1.1% of 290,000 active; in the data active means inhibition above about 16%, passing the limit was not always enough;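 further: cells stimulated with the agonist NPW; 0% = agonist with vehicle and 100% = vehicle without agonist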
Target sequence (P48145 whole entry, looked up): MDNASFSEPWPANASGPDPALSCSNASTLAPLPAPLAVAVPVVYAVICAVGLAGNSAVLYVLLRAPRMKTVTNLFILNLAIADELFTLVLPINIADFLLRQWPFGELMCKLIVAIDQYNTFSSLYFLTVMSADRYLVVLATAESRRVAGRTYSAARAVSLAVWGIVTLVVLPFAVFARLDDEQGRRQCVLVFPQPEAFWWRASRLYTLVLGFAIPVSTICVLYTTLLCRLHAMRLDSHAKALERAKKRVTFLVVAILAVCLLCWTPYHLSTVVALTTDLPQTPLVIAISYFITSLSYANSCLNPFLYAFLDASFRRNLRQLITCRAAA
GalR3 antag: antagonists of human GalR3 | O60755 | HEK293 GalR3-CNG cAMP membrane potential fluorescence; galR3 body fused to GalR1 C-terminus | inhibition, % at 3 µM | 0.44% of 360,000 active | AID 651719;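 active means inhibition above the screen-wide average plus 3 SD, cut at about 13% in these data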;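 further: forskolin and galanin both at EC90 stimulate the cells; cAMP rise reported by CNG channel membrane potential dye signal; 0% = forskolin plus galanin with DMSO and 100% = forskolin alone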
Target sequence (O60755 1-299 limits assumed): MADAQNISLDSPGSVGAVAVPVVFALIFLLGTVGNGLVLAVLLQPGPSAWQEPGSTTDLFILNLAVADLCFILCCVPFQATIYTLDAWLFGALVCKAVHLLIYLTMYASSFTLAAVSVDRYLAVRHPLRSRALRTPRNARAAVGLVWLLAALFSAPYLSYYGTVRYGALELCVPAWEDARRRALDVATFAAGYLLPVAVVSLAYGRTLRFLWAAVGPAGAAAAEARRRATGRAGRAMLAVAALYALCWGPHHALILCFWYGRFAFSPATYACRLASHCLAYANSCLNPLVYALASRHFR
* hit, by the source's call; nt = not tested or not shown.

SMILES	OX1R antag-1	CHO parental Ca	OX1R antag-2	GPR7 antag	GalR3 antag
CC(C)(C)c1ccc(OCCC(=O)Nc2cccc(S(=O)(=O)N3CCOCC3)c2)cc1	1	5	5	-12	1
O=C1NC(Cc2ccccc2)c2nc3cc(F)ccc3c(=O)n2-c2cc(Cl)ccc21 (stereo not given)	-8	-32	2	nt	-2
CCOc1ccc(OCCN2C(=O)NC(Cc3c[nH]c4ccccc34)C2=O)cc1 (stereo not given)	16	-17	43*	-3	-4
O=c1cc(-c2c(F)c(F)c(F)c(F)c2F)oc2ccccc12	15	-1	43	-17	4
CN(C)c1nc(N)nc(-c2nc3ccccc3s2)n1	-12	-28	58*	-7	-5
CN(C(=O)c1ccc2c(c1)OCO2)C1(C(=O)NC2CCCC2)CCCCC1	-8	-14	14	6	-4
COc1ccc(/C=N/Nc2nncn2N)cc1Br	3	-9	65*	-10	-10
Cc1cccc2sc(N3CCN(C(=O)c4cccs4)CC3)nc12	-7	-4	32	nt	-5
CCCNC(=O)c1ccc2c(c1)S(=O)(=O)c1ccccc1C2=O	-25	-13	74*	-10	0
CC(C)CNC(=O)c1ccccc1NC(=O)c1ccccc1N(C)S(=O)(=O)c1ccccc1	-1	-25	69*	-4	-5
COc1cccc(NC(=O)Nc2ccc(C)c(Cl)c2)c1	38*	90*	50	18	1
Cc1ccc(-n2ncc(Cl)c2C(=O)NCc2ccccc2)cc1	-21	3	5	-16	-7
CN(C)S(=O)(=O)c1ccc(C(=O)OCC(=O)c2ccc(OC(F)F)cc2OC(F)F)cc1	-7	-8	6	18*	-6
COc1ccc(OC)c(C(c2nnnn2C2CCCC2)N2CCN(c3ccc(F)cc3)CC2)c1 (stereo not given)	-17	-14	6	18*	-3
O=C(C1CCCCC1)N1CCN(S(=O)(=O)c2cccc([N+](=O)[O-])c2)CC1	-3	-7	13	5	2
COc1ccc(OC)c(NC(=O)c2ccc(-c3csc(C)n3)cc2)c1	17	-25	51*	-15	-6
CCOC(=O)c1c(C)[nH]c(C)c1S(=O)(=O)NC(CC)CN1CCOCC1 (stereo not given)	-6	-4	6	-1	-4
Cc1cccc(C)c1NC(=O)C1(NC(=O)C2CCC(=O)N2)CCCCC1 (stereo not given)	-10	9	0	4	-1
COc1ccc(NC(=O)/C(C#N)=C\c2ccc(N3CCOCC3)o2)cc1	54*	47*	59*	10	-5
CN1Cc2sc(NC(=S)NC(=O)c3ccccc3)c(C#N)c2CC1(C)C	40*	34*	25	-11	2
O=C(CCCN1C(=O)/C(=C/c2ccc(F)cc2)SC1=S)NC1CCS(=O)(=O)C1 (stereo not given)	-6	82*	18	0	-7
CCN(CC)C(=O)C1=C(C)N(CCCOC)C(=O)C(CC(=O)NC2CCCC2)C1 (stereo not given)	nt	nt	nt	nt	-4
COc1cccc(CNC(=O)CSc2ccc(-c3cccs3)nn2)c1	-16	-10	58*	-5	-3
O=C(O/C(=C/c1ccccc1)C(F)(F)F)c1ccccc1	nt	nt	nt	nt	1
Nc1[nH]c(C(=O)c2ccccc2)c(-c2ccc(Cl)c(F)c2)c1C(=O)c1c[nH]c2ccccc12	nt	nt	nt	nt	-7
SMILES	OX1R antag-1	CHO parental Ca	OX1R antag-2	GPR7 antag	GalR3 antag
COc1ccccc1NC(=O)C(C)OC(=O)C1CCN(S(=O)(=O)c2ccccc2C(F)(F)F)CC1 (stereo not given)	nt	nt	nt	nt	-5
Cc1[nH]nc(Nc2ccccc2)c1[N+](=O)[O-]	-1	11	19	-2	4
COc1ccccc1NC(=O)c1cnc(SC)nc1	-7	-1	-8	-8	-3
Cc1cc(Nc2cccc(C(F)(F)F)c2)cc(=O)n1-c1cccc(C(F)(F)F)c1	nt	nt	nt	nt	-8
CC(=O)c1cccc(NC(=O)Nc2ccc3c(c2)OCO3)c1	nt	nt	nt	0	0
CN(C)c1ccc(NC(=O)/C=C/c2ccccc2Cl)cc1	-8	-16	64*	-6	-3
CCC(CC)=NNc1ccc([N+](=O)[O-])cc1[N+](=O)[O-]	-20	-5	39	-9	-6
O=C1N=C(N2CCOCC2)S/C1=C\c1cccs1	-5	-3	41	8	-9
N#CC(=C=[N-])c1nc2ccccc2nc1-[n+]1cccc(NC(=O)c2ccccc2)c1	-10	-6	26	-6	3
Cc1ccc(NC(=O)Nc2ccccc2)cc1[N+](=O)[O-]	3	26	49	25*	1
CC(C)(C)c1ccc(NC(=O)Nc2ccc(F)cc2)cc1	64*	62*	29	24*	-8
CCCCOCCCNC(=O)C[C@H]1C[C@@]2(C(=O)OC)C(=C[C@H](C(C)(C)C)O[C@@H]2C)N(Cc2ccc3c(c2)OCO3)C1=O	nt	nt	nt	nt	3
COCC1CCN(C(=O)c2cc(COc3ccc4ncccc4c3)on2)CC1	21	42*	22	-10	-6
O=C1CCN(S(=O)(=O)c2ccccc2)CCN1CCOCc1ccc(C(F)(F)F)cc1	-22	-18	27	nt	-6
CCOC(=O)N1CCN(c2nc(-c3cccs3)nc3ccccc23)CC1	22	-26	74*	0	-8
CCC(CC)C(=O)N(C)c1c(C)nc2c(OCc3ccccc3C(=O)OC)cccn12	nt	nt	nt	nt	-5
O=C(CN1C(=O)S/C(=C/c2ccncc2)C1=O)Nc1ccccc1	-7	-2	64*	5	-1
O=C(c1cc(-c2cccs2)nc2ccccc12)N1CCN(c2ccccc2O)CC1	-10	-5	7	-3	-3
Cc1cn([C@@H](CCCCNC(=O)OC(C)(C)C)C(=O)NCCCCCCCCCCC(=O)N2CCN(C(=O)OC(C)(C)C)CC2)nn1	36	61*	61*	nt	nt
